The values that follow come from article PMC3932306 (Journal of natural products, 2013).

Test [1] relates to murine cathepsin L. Conditions: cited from earlier work.
Test [2] deals with human cathepsin H (Homo sapiens, UniProt P09668). In words: Selectivity: cathepsin H inhibition. As to conditions: at the highest assay concentrations. Format: biochemical. The essentials: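 Human cathepsin H (50 ng/mL) in 50 mM potassium phosphate, 3 mM cysteine, 1 mM EDTA, pH 6.4, with 200 µM Arg-AMC substrate. Dose-response ran with 0 min and 30 min enzyme–inhibitor preincubation, otherwise as for the cathepsin L assay, in technical triplicate.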
Chain of human cathepsin H (P09668 116-335 limits assumed, other chains not shown): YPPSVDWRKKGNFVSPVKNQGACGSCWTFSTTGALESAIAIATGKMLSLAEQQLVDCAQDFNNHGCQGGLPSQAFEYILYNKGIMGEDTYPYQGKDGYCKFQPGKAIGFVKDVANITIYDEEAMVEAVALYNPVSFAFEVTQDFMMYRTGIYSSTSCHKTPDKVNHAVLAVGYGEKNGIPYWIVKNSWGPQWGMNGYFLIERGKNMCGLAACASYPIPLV

For test [3], the target named is T1, cathepsin L (Homo sapiens, UniProt P07711). The experiment in a line: Cathepsin L inhibition assay. Format: biochemical. Conditions: for Selectivity Index: IC50 of assayed protease / IC50 cathepsin L. The essentials:
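Recombinant human cathepsin L (3.0 ng/mL) with 20 µM Z-Phe-Arg-AMC in 50 mM sodium acetate, 100 mM NaCl, 1.0 mM EDTA, 4 mM DTT, pH 5.5, at 25 °C. Fluorescence read at 365/450 nm. Dose-response was […], 3-fold, 333–0.46 nM, in triplicate, with immediate mixing or 30 min enzyme–inhibitor preincubation. Data were scaled to E-64-c/DMSO controls and fitted to a four-parameter logistic model for IC50. Selectivity index = IC50 of the assayed protease / IC50 of cathepsin L for each condition.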

Test [4] deals with T1, cathepsin L. The experiment in a line: Active-site directed probe. In kind it is binding. Conditions: 30 min preincubation; enzyme 100 nM. The essentials:
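Test compound in a 6-point, 3-fold serial dilution (10% DMSO) was preincubated 30 min at room temperature with recombinant human cathepsin L in 100 mM sodium acetate, 1.0 mM EDTA, 4 mM DTT, pH 5.5. CLIK-148 and DMSO served as controls. Biotinylated epoxide probe DCG-04 (10 µM stock) was added for 30 min at room temperature. Samples were denatured at 70 °C for 5 min, run on 12% Bis-Tris SDS-PAGE and blotted to nitrocellulose. Detection used avidin/biotinylated HRP with chemiluminescence.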

Test [5] has as its system Plasmodium falciparum falcipain proteases. Conditions: cited from earlier work.
The target in test [6] is T1, cathepsin L. The experiment in a line: Reversibility: preincubation-dilution experiment. As to conditions: preincubation-dilution and activity-probe experiments. In kind it is biochemical. The method, boiled down: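 Preincubation-dilution test: cathepsin L at 100-fold final assay concentration was incubated 30 min with a concentrated test compound in 2 µL. The mix was then diluted 100-fold into assay buffer containing 10 µM Z-FR-AMC, 200 µL final. AMC release was monitored continuously in kinetic mode for 2 h. Activity was compared against a vehicle control.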

Molecules are shown by their SMILES.

T1 sequence (P07711 114-333): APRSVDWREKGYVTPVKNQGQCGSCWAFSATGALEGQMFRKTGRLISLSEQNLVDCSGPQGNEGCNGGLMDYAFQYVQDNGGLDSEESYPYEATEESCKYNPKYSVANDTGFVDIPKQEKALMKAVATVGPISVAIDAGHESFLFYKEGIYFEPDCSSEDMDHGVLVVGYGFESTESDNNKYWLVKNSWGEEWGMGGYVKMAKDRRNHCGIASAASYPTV

By inhibition is commonly meant the share of the control response that was lost under treatment. As to `CC[C@H](C)[C@@H](C(=O)O[C@@H](CC(C)C)C(=O)N[C@@H](CC(C)C)C(=O)N[C@@H](C)/C=C/C(=O)N1C(=O)C=C(OC)[C@@H]1C)N(C)C` [compound 1, gallinamide A], in test [1], the “inhibition of murine cathepsin L (in words)” value was “moderate inhibition”. Moreover, the “activity against cathepsin H (in words)” value in test [2] is “inactive”. Further, in test [3] (0 min), the “Selectivity Index” value was determined as 1. In addition, the “Selectivity Index” value in test [3] (30 min) is on record as 1. Besides, the inhibition at 3 µg/mL in test [3] (read-out: inhibition of cathepsin L) fell in the range of 97 to 99%. Moreover, in test [4], the “concentration giving complete loss of DCG-04 probe labeling” value came out at 333 nM and the “concentration giving decreased DCG-04 probe labeling” value was 111 nM. For the same molecule, the “mode of inhibition of falcipain proteases” value in test [5] (based on kinetic model fitting) is given as “covalent, irreversible inhibitor”. In addition, the “inhibition of P. falciparum falcipain proteases (in words)” value in test [5] is listed as “potent inhibition”. The mode of inhibition result in test [6] is “irreversible”.
